Experimental data taken from ChEMBL document CHEMBL1821603, “Bivalent bendamustine and melphalan derivatives as anticancer agents” (Eur J Med Chem, 2011).
The source made the active and inactive calls. No cut-off for these calls is given here.

Tests used:
MCF7 [1] = assay: Cytostatic effect against human MCF7 cells at 5 uM after 72 hrs by crystal violet staining relative to uncreate control; type: functional, cell-based
Procedure, shortened: (§1)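 MCF-7 or MDA-MB-231 cells (ATCC) in DMEM high glucose with 5% FCS, seeded at 7500 cells/mL and grown 3 days at 37 °C, 5% CO2. Compound was added from a DMF or methanol stock and incubated 72 h. Cells were glutardialdehyde-fixed and stained with crystal violet, and the dye was extracted with 70% ethanol for OD 578 nm. T/Ccorr = (T−C0)/(C−C0)×100, where C0 is the OD before treatment. Run 3 times.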

MDA-MB-231 = assay: Antiproliferative activity against human MDA-MB-231 cells after 72 hrs by crystal violet staining; type: functional, cell-based; procedure, shortened: as §1
[2] = Half life in PBS buffer at pH 7.4; type: physicochemical
MCF7 [3] = assay: Cytostatic effect against human MCF7 cells at 10 uM after 72 hrs by crystal violet staining relative to uncreate control; type: functional; procedure, shortened: as §1
MCF7 [4] = assay: Cytotoxicity against human MCF7 cells at 1 uM after 72 hrs by crystal violet staining; type: functional, cell-based
Procedure, shortened: (§2)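 MCF-7 cells in DMEM high glucose with 5% FCS were seeded at 7500 cells/mL and grown 3 days at 37 °C, 5% CO2. Then exposed 72 h to compound added from a DMF or methanol stock. Biomass was read by crystal violet staining of glutardialdehyde-fixed cells, with 70% ethanol extraction and OD at 578 nm, against untreated control and pre-treatment OD. Three runs per substance.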

MCF7 [5] = assay: Cytotoxicity against human MCF7 cells at 5 uM after 72 hrs by crystal violet staining; type: functional, cell-based; procedure, shortened: as §2
MCF7 [6] = assay: Cytotoxicity against human MCF7 cells at 10 uM after 72 hrs by crystal violet staining; type: functional, cell-based; procedure, shortened: as §2

| Compound | Activity (MCF7 [1]) | Activity (MDA-MB-231) | half-life [2] | T/C (MCF7 [3]) | Activity (MCF7 [4]) | Activity (MCF7 [5]) | Activity (MCF7 [6]) |
| --- | --- | --- | --- | --- | --- | --- | --- |
| Cn1c(CCCC(=O)OCCN2C(=O)C=CC2=O)nc2cc(N(CCCl)CCCl)ccc21 | Active | Active | 600 min | – | – | – | – |
| CC(C)(C)OC(=O)N[C@@H](Cc1ccc(N(CCCl)CCCl)cc1)C(=O)OCCN1C(=O)C=CC1=O | – | Active | – | – | – | – | – |
| N[C@@H](Cc1ccc(N(CCCl)CCCl)cc1)C(=O)O [MELPHALAN] | – | Active | – | 20% | – | – | – |
| Cn1c(CCCC(=O)O)nc2cc(N(CCCl)CCCl)ccc21 | – | Active | – | – | inactive | inactive | inactive |
